In ChEMBL document CHEMBL1240480, “Design, synthesis and biological evaluation of L-dopa amide derivatives as potential prodrugs for the treatment of Parkinson's disease” (Eur J Med Chem, 2010):

Tests used:
[1] = test system: Rattus norvegicus; assay: Antiparkinsonian activity in 6-hydroxydopamine lesioned Wistar rat assessed as area under curve measured as number of rotation per 10 mins at 16.53 mg/kg, po; format: functional
Summary of the method: (§1)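 Male Wistar rats were given desipramine (25 mg/kg ip) and then a unilateral 6-OHDA injection (8 µg free base) into the left medial forebrain bundle. Lesions were confirmed ≥2 weeks later by apomorphine (0.5 mg/kg sc), accepting rats with >6 turns/min. Rats (n=4–8) received benserazide 10 mg/kg and 30 min basal recording, then drug at 63.4 µmol/kg ip or po in saline. Contraversive rotations were counted per 10 min over 240 min. AUC was calculated and expressed as % of the L-dopa effect.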

[2] = test system: Rattus norvegicus; assay: Antiparkinsonian activity in 6-hydroxydopamine lesioned Wistar rat assessed as duration of rotation per 10 mins at 16.53 mg/kg, ip; format: functional; conditions: route intraperitoneal
Summary of the method: (§2)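 The 6-OHDA-lesioned male Wistar rats were apomorphine-screened (>6 turns/min) and given benserazide 10 mg/kg, then a saline-vehicle dose of 63.4 µmol/kg ip or po (n=4–8). Rotations were counted per 10 min for 4 h. Duration of activity was the time turning >10 turns per 10 min, expressed as % of the L-dopa effect.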

[3] = test system: Rattus norvegicus; assay: Antiparkinsonian activity in 6-hydroxydopamine lesioned Wistar rat assessed as number of rotation per 10 mins at 16.53 mg/kg, po; format: functional
Summary of the method: (§3)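 Rotometer assay in unilaterally 6-OHDA-lesioned male Wistar rats (apomorphine-confirmed, >6 turns/min). Benserazide 10 mg/kg was given, followed by compound at 63.4 µmol/kg ip or po in saline (n=4–8 per treatment). Rotations were recorded per 10 min for 240 min. Peak (maximum) rotations per 10 min were taken and expressed relative to L-dopa.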

[4] = test system: Rattus norvegicus; assay: Antiparkinsonian activity in 6-hydroxydopamine lesioned Wistar rat assessed as area under curve measured as number of rotation per 10 mins at 16.53 mg/kg, ip; format: functional; conditions: route intraperitoneal; summary of the method: as §1
[5] = test system: Rattus norvegicus; assay: Antiparkinsonian activity in 6-hydroxydopamine lesioned Wistar rat assessed as duration of rotation per 10 mins at 16.53 mg/kg, po; format: functional; summary of the method: as §2
[6] = test system: Rattus norvegicus; assay: Antiparkinsonian activity in 6-hydroxydopamine lesioned Wistar rat assessed as number of rotation per 10 mins at 16.53 mg/kg, ip; format: functional; conditions: route intraperitoneal; summary of the method: as §3
[7] = test system: Rattus norvegicus; assay: Antiparkinsonian activity in 6-hydroxydopamine lesioned Wistar rat assessed as number of rotation per 10 mins at 14.74 mg/kg, ip; format: functional; conditions: route intraperitoneal; summary of the method: as §3
[8] = test system: Rattus norvegicus; assay: Antiparkinsonian activity in 6-hydroxydopamine lesioned Wistar rat assessed as area under curve measured as number of rotation per 10 mins at 14.74 mg/kg, ip; format: functional; conditions: route intraperitoneal; summary of the method: as §1
[9] = test system: Rattus norvegicus; assay: Antiparkinsonian activity in 6-hydroxydopamine lesioned Wistar rat assessed as duration of rotation per 10 mins at 14.74 mg/kg, ip; format: functional; conditions: route intraperitoneal; summary of the method: as §2
[10] = test system: Rattus norvegicus; assay: AUC (0 to 4 hrs) in Wistar rat at 14.8 mg/kg, po assessed as L-dopa level; format: ADME, organism-based, Plasma; set-up: time < 4 hr, dose 14.8 mg/kg, route oral; conditions: in vivo
Summary of the method: (§4)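 Naïve male Wistar rats (250–500 g), fasted overnight, dosed with compound in 0.9% saline together with benserazide (10 mg/kg), at a dose molar-equivalent to 12.5 mg/kg L-dopa. Heparinised tail-vein blood was sampled at intervals and the plasma stored at −80 °C. L-dopa was extracted with 20% TFA/10 mM metabisulphite plus warfarin internal standard and quantified by LC-MS/MS (positive ESI) against plasma standard curves.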

[11] = test system: Rattus norvegicus; assay: Apparent half life in Wistar rat at 14.8 mg/kg, po assessed as L-dopa level; format: ADME, organism-based; set-up: dose 14.8 mg/kg, route oral; conditions: in vivo
Summary of the method: (§5)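 Naïve male Wistar rats (250–500 g), fasted overnight, dosed orally in 0.9% saline with benserazide (10 mg/kg) at dose equivalent to 12.5 mg/kg L-dopa. Heparinised tail-vein blood at various times; plasma extracted with 20% TFA in 10 mM metabisulphite with warfarin internal standard; L-dopa quantified by LC-MS/MS (positive ESI) against plasma standard curve 0.39–50 µM.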

[12] = test system: Rattus norvegicus; assay: Antiparkinsonian activity in 6-hydroxydopamine lesioned Wistar rat assessed as number of rotation per 10 mins at 14.74 mg/kg, po; format: functional; summary of the method: as §3
[13] = test system: Rattus norvegicus; assay: Cmax in Wistar rat at 14.8 mg/kg, po assessed as L-dopa level; format: ADME, organism-based; set-up: dose 14.8 mg/kg, route oral; conditions: in vivo; summary of the method: as §5
[14] = test system: Rattus norvegicus; assay: Antiparkinsonian activity in 6-hydroxydopamine lesioned Wistar rat assessed as duration of rotation per 10 mins at 14.74 mg/kg, po; format: functional; summary of the method: as §2
[15] = test system: Rattus norvegicus; assay: Antiparkinsonian activity in 6-hydroxydopamine lesioned Wistar rat assessed as area under curve measured as number of rotation per 10 mins at 14.74 mg/kg, po; format: functional; summary of the method: as §1
[16] = test system: Rattus norvegicus; assay: Antiparkinsonian activity in 6-hydroxydopamine lesioned Wistar rat assessed as number of rotation per 10 mins at 15.64 mg/kg, po; format: functional; summary of the method: as §3
[17] = test system: Rattus norvegicus; assay: Antiparkinsonian activity in 6-hydroxydopamine lesioned Wistar rat assessed as number of rotation per 10 mins at 15.64 mg/kg, ip; format: functional; conditions: route intraperitoneal; summary of the method: as §3
[18] = test system: Rattus norvegicus; assay: Antiparkinsonian activity in 6-hydroxydopamine lesioned Wistar rat assessed as duration of rotation per 10 mins at 15.64 mg/kg, ip; format: functional; conditions: route intraperitoneal; summary of the method: as §2
[19] = test system: Rattus norvegicus; assay: Antiparkinsonian activity in 6-hydroxydopamine lesioned Wistar rat assessed as duration of rotation per 10 mins at 15.64 mg/kg, po; format: functional; summary of the method: as §2
[20] = test system: Rattus norvegicus; assay: Antiparkinsonian activity in 6-hydroxydopamine lesioned Wistar rat assessed as area under curve measured as number of rotation per 10 mins at 15.64 mg/kg, ip; format: functional; conditions: route intraperitoneal; summary of the method: as §1
[21] = test system: Rattus norvegicus; assay: Antiparkinsonian activity in 6-hydroxydopamine lesioned Wistar rat assessed as area under curve measured as number of rotation per 10 mins at 15.64 mg/kg, po; format: functional; summary of the method: as §1
[22] = test system: Rattus norvegicus; assay: Apparent half life in Wistar rat at 42.5 mg/kg, po assessed as L-dopa level; format: ADME, organism-based; set-up: dose 42.5 mg/kg, route oral; conditions: in vivo; summary of the method: as §5
[23] = test system: Rattus norvegicus; assay: AUC (0 to 4 hrs) in Wistar rat at 42.5 mg/kg, po assessed as L-dopa level; format: ADME, organism-based, Plasma; set-up: time < 4 hr, dose 42.5 mg/kg, route oral; conditions: in vivo; summary of the method: as §4
[24] = test system: Rattus norvegicus; assay: Cmax in Wistar rat at 42.5 mg/kg, po assessed as L-dopa level; format: ADME, organism-based; set-up: dose 42.5 mg/kg, route oral; conditions: in vivo; summary of the method: as §5
[25] = test system: Rattus norvegicus; assay: Antiparkinsonian activity in 6-hydroxydopamine lesioned Wistar rat assessed as duration of rotation per 10 mins at 21.35 mg/kg, po; format: functional; summary of the method: as §2
[26] = test system: Rattus norvegicus; assay: Antiparkinsonian activity in 6-hydroxydopamine lesioned Wistar rat assessed as duration of rotation per 10 mins at 21.35 mg/kg, ip; format: functional; conditions: route intraperitoneal; summary of the method: as §2
[27] = test system: Rattus norvegicus; assay: Antiparkinsonian activity in 6-hydroxydopamine lesioned Wistar rat assessed as area under curve measured as number of rotation per 10 mins at 21.35 mg/kg, ip; format: functional; conditions: route intraperitoneal; summary of the method: as §1
[28] = test system: Rattus norvegicus; assay: Antiparkinsonian activity in 6-hydroxydopamine lesioned Wistar rat assessed as area under curve measured as number of rotation per 10 mins at 21.35 mg/kg, po; format: functional; summary of the method: as §1
[29] = test system: Rattus norvegicus; assay: Antiparkinsonian activity in 6-hydroxydopamine lesioned Wistar rat assessed as number of rotation per 10 mins at 21.35 mg/kg, po; format: functional
[30] = test system: Rattus norvegicus; assay: Antiparkinsonian activity in 6-hydroxydopamine lesioned Wistar rat assessed as number of rotation per 10 mins at 21.35 mg/kg, ip; format: functional; conditions: route intraperitoneal
[31] = test system: Rattus norvegicus; assay: Cmax in Wistar rat at 20.1 mg/kg, po assessed as L-dopa level; format: ADME, organism-based; set-up: dose 20.1 mg/kg, route oral; conditions: in vivo; summary of the method: as §5
[32] = test system: Rattus norvegicus; assay: Antiparkinsonian activity in 6-hydroxydopamine lesioned Wistar rat assessed as area under curve measured as number of rotation per 10 mins at 20.1 mg/kg, po; format: functional; summary of the method: as §1
[33] = test system: Rattus norvegicus; assay: Antiparkinsonian activity in 6-hydroxydopamine lesioned Wistar rat assessed as duration of rotation per 10 mins at 20.1 mg/kg, ip; format: functional; conditions: route intraperitoneal; summary of the method: as §2
[34] = test system: Rattus norvegicus; assay: Apparent half life in Wistar rat at 20.1 mg/kg, po assessed as L-dopa level; format: ADME, organism-based; set-up: dose 20.1 mg/kg, route oral; conditions: in vivo; summary of the method: as §5
[35] = test system: Rattus norvegicus; assay: Antiparkinsonian activity in 6-hydroxydopamine lesioned Wistar rat assessed as duration of rotation per 10 mins at 20.1 mg/kg, po; format: functional; summary of the method: as §2
[36] = test system: Rattus norvegicus; assay: Antiparkinsonian activity in 6-hydroxydopamine lesioned Wistar rat assessed as number of rotation per 10 mins at 20.1 mg/kg, ip; format: functional; conditions: route intraperitoneal; summary of the method: as §3
[37] = test system: Rattus norvegicus; assay: Antiparkinsonian activity in 6-hydroxydopamine lesioned Wistar rat assessed as area under curve measured as number of rotation per 10 mins at 20.1 mg/kg, ip; format: functional; conditions: route intraperitoneal; summary of the method: as §1
[38] = test system: Rattus norvegicus; assay: AUC (0 to 4 hrs) in Wistar rat at 20.1 mg/kg, po assessed as L-dopa level; format: ADME, organism-based, Plasma; set-up: time < 4 hr, dose 20.1 mg/kg, route oral; conditions: in vivo; summary of the method: as §4
[39] = test system: Rattus norvegicus; assay: Antiparkinsonian activity in 6-hydroxydopamine lesioned Wistar rat assessed as number of rotation per 10 mins at 20.1 mg/kg, po; format: functional; summary of the method: as §3

CCNC(=O)[C@@H](N)Cc1ccc(O)c(O)c1.Cl
Activity [1]: 324 | Time [2]: 18 min | Activity [3]: 39 | Activity [4]: 117 | Time [5]: 39 min | Activity [6]: 40

Cl.NC(=O)[C@@H](N)Cc1ccc(O)c(O)c1
Activity [7]: 144 | Activity [8]: 1186 | Time [9]: 155 min | AUC [10]: 256 µg·min/mL | t1/2 [11]: 52 min | Activity [12]: 105 | Cmax [13]: 2203 ng/mL | Time [14]: 103 min | Activity [15]: 612

CNC(=O)[C@@H](N)Cc1ccc(O)c(O)c1.Cl
Activity [16]: 5 | Activity [17]: 2 | Time [18]: 0 min | Time [19]: 10 min | Activity [20]: 16 | Activity [21]: 29

CC(C)(C)C(=O)Oc1ccc(C[C@H](N)C(N)=O)cc1OC(=O)C(C)(C)C.Cl
t1/2 [22]: 51 min | AUC [23]: 44 µg·min/mL | Cmax [24]: 415 ng/mL

Cl.N[C@@H](Cc1ccc(O)c(O)c1)C(=O)NCCc1ccccc1
Time [25]: 30 min | Time [26]: 124 min | Activity [27]: 825 | Activity [28]: 94 | Activity [29]: 17 | Activity [30]: 124

CC(=O)Oc1ccc(C[C@H](N)C(N)=O)cc1OC(C)=O.Cl
Cmax [31]: 1746 ng/mL | Activity [32]: 1085 | Time [33]: 140 min | t1/2 [34]: 97 min | Time [35]: 147 min | Activity [36]: 69 | Activity [37]: 838 | AUC [38]: 245 µg·min/mL | Activity [39]: 107
